Source: ChEMBL document CHEMBL4321879, “Novel Class of Colony-Stimulating Factor 1 Receptor Kinase Inhibitors Based on an o-Aminopyridyl Alkynyl Scaffold as Potential Treatment for Inflammatory Disorders” (J Med Chem, 2020)
Activity calls are given as the source filed them. The calls are words filed in the database; no cut-off is given here.

What was measured:
[1] = Cytotoxicity against mouse RAW264.7 cells assessed as reduction in cell viability measured after 24 hrs by CCK8 assay; format: cell-based
Summary of the method: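 RAW264.7 cells were seeded in triplicate in DMEM and exposed to compound for 24 h. CCK-8 was added, incubated 1 h, and absorbance read at 450 nm with 570 nm reference. CC50 from log(inhibitor) versus normalized response nonlinear fit.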

[2] = biological target: Macrophage colony-stimulating factor 1 receptor (Mus musculus) (UniProt P09581); experiment: Inhibition of CSF1R in CSF1-stimulated mouse RAW264.7 cells assessed as reduction in CSF1R phosphorylation preincubated for 6 hrs followed by CSF1 stimulation and measured after 20 mins by Western blot analysis; format: cell-based
Summary of the method: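 RAW264.7 cells were plated in six-well plates overnight, treated with compound for 6 h, then stimulated with CSF-1 100 ng/mL for 20 min. Lysates were normalized by BCA, run on 10% SDS-PAGE, and blotted with antibodies to phospho-CSF1R (Tyr723), CSF1R, phospho-Akt (Ser473), Akt and actin.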

[3] = biological target: c-KIT (Homo sapiens, UniProt P10721); experiment: Inhibition of recombinant human N-terminal GST-tagged c-KIT (544 to end residues) expressed in baculovirus infected Sf21 insect cells at 100 nM using poly (Glu, Tyr)4:1 as substrate measured after 1 hr by ELISA relative to control; settings: probe poly (Glu, Tyr)4:1
Summary of the method: (§1)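 Recombinant kinase was incubated with compound in reaction buffer containing 5 μM ATP, in wells precoated with poly(Glu,Tyr) 4:1, for 1 h at 37 °C. Phosphorylation was detected by ELISA.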

[4] = biological target: Fibroblast growth factor receptor 2 (Homo sapiens, UniProt P21802); experiment: Inhibition of recombinant human N-terminal His6-tagged FGFR2 (456 to 770 residues) expressed in baculovirus infected Sf21 insect cells using poly (Glu, Tyr)4:1 as substrate measured after 1 hr by ELISA; summary of the method: as §1
[5] = biological target: Vascular endothelial growth factor receptor 1 (Homo sapiens) (UniProt P17948); experiment: Inhibition of recombinant human VEGFR1 expressed in Spodoptera frugiperda insect cells at 10 nM using poly (Glu, Tyr)4:1 as substrate measured after 1 hr by ELISA relative to control
Summary of the method: (§2)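 ELISA kinase assay: recombinant kinase added to wells precoated with poly(Glu,Tyr)4:1 and incubated with compound in reaction buffer containing 5 μM ATP, 37 °C for 1 h; wells then washed before antibody detection.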

[6] = AUC (0 to t) in Sprague-Dawley rat at 2 mg/kg, iv administered […] by LC-MS/MS analysis; format: ADME, organism-based; settings: in vivo
Summary of the method: (§3)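 Male SD rats (200 ± 20 g) were fasted 12 h with free access to water, n = 3 per group. One group received 2 mg/kg iv in DMSO/EtOH/PEG300/saline (5/5/40/50). The other received 5 mg/kg by oral gavage in DMSO/HPMC (5/95). Femoral-vein plasma was taken at 15–1440 min, methanol-precipitated with internal standard, and measured by LC–MS/MS. Noncompartmental analysis; AUC by trapezoidal method.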

[7] = Clearance in Sprague-Dawley rat at 2 mg/kg, iv administered […] by LC-MS/MS analysis; format: ADME, organism-based; settings: in vivo; summary of the method: as §3
[8] = biological target: Epidermal growth factor receptor (Homo sapiens) (UniProt P00533); experiment: Inhibition of recombinant human N-terminal GST-tagged EGFR (696 to end residues) expressed in baculovirus infected Sf21 insect cells at 100 nM using poly (Glu, Tyr)4:1 as substrate measured after 1 hr by ELISA relative to control; summary of the method: as §1
[9] = biological target: Insulin-like growth factor 1 receptor (Homo sapiens) (UniProt P08069); experiment: Inhibition of recombinant human N-terminal His6-tagged IGF1R (959 to end residues) expressed in baculovirus infected Sf21 insect cells at 100 nM using poly (Glu, Tyr)4:1 as substrate measured after 1 hr by ELISA relative to control; summary of the method: as §2
[10] = biological target: Tyrosine-protein kinase ABL1 (Homo sapiens) (UniProt P00519); experiment: Inhibition of recombinant human N-terminal His6-tagged Abl (27 to end residues) expressed in baculovirus infected Sf21 insect cells at 10 nM using poly (Glu, Tyr)4:1 as substrate measured after 1 hr by ELISA relative to control; summary of the method: as §1
[11] = biological target: Fibroblast growth factor receptor 3 (Homo sapiens, UniProt P22607); experiment: Inhibition of recombinant human N-terminal His6-tagged FGFR3 (447 to 761 residues) expressed in baculovirus infected Sf21 insect cells at 100 nM using poly (Glu, Tyr)4:1 as substrate measured after 1 hr by ELISA relative to control; summary of the method: as §1
[12] = biological target: Focal adhesion kinase 1 (Homo sapiens) (UniProt Q05397); experiment: Inhibition of recombinant human N-terminal His6-tagged FAK (411 to 686 residues) expressed in baculovirus infected Sf21 insect cells at 100 nM using poly (Glu, Tyr)4:1 as substrate measured after 1 hr by ELISA relative to control; summary of the method: as §1
[13] = system: Mus musculus; experiment: Antiinflammatory activity in BALB/c mouse assessed as reduction in LPS-induced IL6 production at 20 to 40 mg/kg, po pretreated for 4 hrs followed by LPS-stimulation and measured after 3 hrs by ELISA; format: functional, organism-based
Summary of the method: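 Female BALB/c mice, 8 weeks old, n = 6 per group, dosed orally at 20 or 40 mg/kg in 0.5% CMC-Na/0.25% Tween-80 4 h before ip LPS 5 mg/kg. Orbital-sinus blood was taken at 1.5 h (TNF-α) and 3 h (IL-6). Serum cytokines measured by ELISA. Mean ± SEM, one-way ANOVA with Dunnett's test.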

[14] = biological target: Tyrosine-protein kinase BTK (Homo sapiens) (UniProt Q06187); experiment: Inhibition of recombinant human full-length N-terminal His6-tagged BTK expressed in baculovirus infected Sf21 insect cells at 1000 nM using poly (Glu, Tyr)4:1 as substrate measured after 1 hr by ELISA relative to control; summary of the method: as §2
[15] = biological target: Fibroblast growth factor receptor 4 (Homo sapiens, UniProt P22455); experiment: Inhibition of recombinant human N-terminal His6-tagged FGFR4 (442 to 755 residues) expressed in baculovirus infected Sf21 insect cells using poly (Glu, Tyr)4:1 as substrate measured after 1 hr by ELISA; summary of the method: as §2
[16] = Tmax in Sprague-Dawley rat at 5 mg/kg, po administered via gavage by LC-MS/MS analysis; format: ADME, organism-based; settings: in vivo
Summary of the method: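 Male SD rats (200 ± 20 g), fasted 12 h, n = 3; oral gavage 5 mg/kg in DMSO/HPMC (5/95). Femoral vein blood at 15–1440 min; plasma precipitated with methanol plus internal standard, LC–MS/MS; noncompartmental analysis, Tmax observed directly, MRT = AUMC/AUC.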

[17] = biological target: Platelet-derived growth factor receptor alpha (Homo sapiens) (UniProt P16234); experiment: Inhibition of recombinant human N-terminal His6-tagged PDGFRalpha (550 to end residues) expressed in baculovirus infected Sf21 insect cells at 1000 nM using poly (Glu, Tyr)4:1 as substrate measured after 1 hr by ELISA relative to control; summary of the method: as §2
[18] = biological target: Vascular endothelial growth factor receptor 1 (Homo sapiens) (UniProt P17948); experiment: Inhibition of recombinant human VEGFR1 expressed in Spodoptera frugiperda insect cells at 1000 nM using poly (Glu, Tyr)4:1 as substrate measured after 1 hr by ELISA relative to control; summary of the method: as §2

Chain of Vascular endothelial growth factor receptor 1 (Homo sapiens) (P17948 whole entry): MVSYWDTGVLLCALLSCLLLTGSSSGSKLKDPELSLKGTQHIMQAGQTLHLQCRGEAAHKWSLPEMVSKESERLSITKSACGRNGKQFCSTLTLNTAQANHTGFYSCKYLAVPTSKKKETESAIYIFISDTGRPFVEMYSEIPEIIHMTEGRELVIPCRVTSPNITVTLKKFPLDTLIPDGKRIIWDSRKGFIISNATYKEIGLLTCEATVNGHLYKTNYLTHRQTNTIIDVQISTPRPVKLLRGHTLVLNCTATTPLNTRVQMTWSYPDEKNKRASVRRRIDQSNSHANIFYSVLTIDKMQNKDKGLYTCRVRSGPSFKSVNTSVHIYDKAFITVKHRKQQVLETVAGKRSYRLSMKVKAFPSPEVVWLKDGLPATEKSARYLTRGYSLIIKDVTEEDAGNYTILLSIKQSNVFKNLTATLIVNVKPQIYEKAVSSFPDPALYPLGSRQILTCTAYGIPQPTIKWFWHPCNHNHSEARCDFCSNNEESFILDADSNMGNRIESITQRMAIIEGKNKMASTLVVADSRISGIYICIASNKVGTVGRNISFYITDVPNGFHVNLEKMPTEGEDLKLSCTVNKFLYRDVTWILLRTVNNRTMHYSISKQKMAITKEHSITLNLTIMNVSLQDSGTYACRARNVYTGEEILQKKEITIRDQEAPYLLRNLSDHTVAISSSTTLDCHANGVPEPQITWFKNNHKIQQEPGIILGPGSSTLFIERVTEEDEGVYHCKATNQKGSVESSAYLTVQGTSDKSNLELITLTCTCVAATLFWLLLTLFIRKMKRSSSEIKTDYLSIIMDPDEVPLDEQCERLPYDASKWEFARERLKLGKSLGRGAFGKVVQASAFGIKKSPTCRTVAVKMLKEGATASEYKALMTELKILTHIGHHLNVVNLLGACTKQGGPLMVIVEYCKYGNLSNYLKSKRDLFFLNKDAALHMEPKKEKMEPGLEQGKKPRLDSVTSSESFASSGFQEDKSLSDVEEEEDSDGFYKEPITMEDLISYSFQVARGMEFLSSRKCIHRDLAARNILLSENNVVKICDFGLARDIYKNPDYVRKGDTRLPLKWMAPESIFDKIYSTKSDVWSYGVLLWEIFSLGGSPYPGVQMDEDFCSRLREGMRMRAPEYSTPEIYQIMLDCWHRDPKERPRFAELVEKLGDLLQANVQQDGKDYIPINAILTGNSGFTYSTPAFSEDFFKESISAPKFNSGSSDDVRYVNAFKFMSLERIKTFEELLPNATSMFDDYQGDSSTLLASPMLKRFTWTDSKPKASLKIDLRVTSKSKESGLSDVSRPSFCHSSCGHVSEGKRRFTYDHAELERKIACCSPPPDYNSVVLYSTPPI
Chain of Platelet-derived growth factor receptor alpha (Homo sapiens) (P16234 whole entry): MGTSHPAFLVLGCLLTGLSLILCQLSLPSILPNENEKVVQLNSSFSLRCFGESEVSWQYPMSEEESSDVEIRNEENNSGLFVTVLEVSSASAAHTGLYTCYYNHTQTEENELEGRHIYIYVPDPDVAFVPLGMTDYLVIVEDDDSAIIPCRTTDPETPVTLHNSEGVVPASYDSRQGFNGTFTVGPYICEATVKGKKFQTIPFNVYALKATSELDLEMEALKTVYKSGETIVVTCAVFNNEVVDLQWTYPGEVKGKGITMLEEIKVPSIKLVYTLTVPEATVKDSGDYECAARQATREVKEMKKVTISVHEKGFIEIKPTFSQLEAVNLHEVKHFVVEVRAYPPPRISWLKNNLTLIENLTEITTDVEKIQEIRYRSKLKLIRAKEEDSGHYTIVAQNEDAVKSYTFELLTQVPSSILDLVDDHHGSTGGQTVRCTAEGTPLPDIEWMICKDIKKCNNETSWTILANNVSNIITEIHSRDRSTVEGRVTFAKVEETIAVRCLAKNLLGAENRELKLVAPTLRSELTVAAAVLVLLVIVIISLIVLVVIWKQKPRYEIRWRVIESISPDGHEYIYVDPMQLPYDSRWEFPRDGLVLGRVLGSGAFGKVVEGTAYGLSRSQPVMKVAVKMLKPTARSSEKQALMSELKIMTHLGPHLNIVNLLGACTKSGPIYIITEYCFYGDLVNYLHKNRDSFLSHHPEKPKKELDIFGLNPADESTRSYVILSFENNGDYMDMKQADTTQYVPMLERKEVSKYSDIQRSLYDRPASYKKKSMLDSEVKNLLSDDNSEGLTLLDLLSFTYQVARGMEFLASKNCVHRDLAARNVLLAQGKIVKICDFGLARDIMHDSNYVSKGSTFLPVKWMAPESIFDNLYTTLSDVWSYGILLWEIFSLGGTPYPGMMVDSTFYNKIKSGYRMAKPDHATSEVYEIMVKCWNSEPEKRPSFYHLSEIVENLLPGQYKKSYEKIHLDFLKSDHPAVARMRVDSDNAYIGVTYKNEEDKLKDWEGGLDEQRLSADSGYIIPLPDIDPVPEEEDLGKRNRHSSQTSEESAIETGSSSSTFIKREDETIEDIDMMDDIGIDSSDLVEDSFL
Chain of Fibroblast growth factor receptor 4 (P22455 whole entry, the tested form may be a part): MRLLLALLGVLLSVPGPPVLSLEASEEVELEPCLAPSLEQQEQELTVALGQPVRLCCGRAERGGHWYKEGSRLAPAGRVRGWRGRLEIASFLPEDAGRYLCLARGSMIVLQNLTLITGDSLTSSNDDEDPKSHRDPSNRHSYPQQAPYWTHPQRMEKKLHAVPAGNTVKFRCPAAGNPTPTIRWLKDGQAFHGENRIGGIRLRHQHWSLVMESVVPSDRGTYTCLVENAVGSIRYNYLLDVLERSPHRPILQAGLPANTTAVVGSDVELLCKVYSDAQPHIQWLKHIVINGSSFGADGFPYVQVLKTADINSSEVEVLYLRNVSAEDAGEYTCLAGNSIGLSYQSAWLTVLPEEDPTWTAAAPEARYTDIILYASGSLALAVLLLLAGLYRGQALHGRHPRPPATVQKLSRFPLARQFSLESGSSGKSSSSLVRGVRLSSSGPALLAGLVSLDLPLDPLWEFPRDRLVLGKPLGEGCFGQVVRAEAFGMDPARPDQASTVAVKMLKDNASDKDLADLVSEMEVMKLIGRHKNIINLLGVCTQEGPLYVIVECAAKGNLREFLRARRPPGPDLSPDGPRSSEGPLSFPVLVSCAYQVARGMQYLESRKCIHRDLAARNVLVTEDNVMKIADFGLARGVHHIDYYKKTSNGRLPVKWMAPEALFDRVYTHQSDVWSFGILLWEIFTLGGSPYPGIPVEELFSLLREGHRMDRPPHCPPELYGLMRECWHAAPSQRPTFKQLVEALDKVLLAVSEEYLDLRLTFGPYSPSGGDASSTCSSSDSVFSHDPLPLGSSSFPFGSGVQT
Chain of Insulin-like growth factor 1 receptor (Homo sapiens) (P08069 31-736 limits assumed): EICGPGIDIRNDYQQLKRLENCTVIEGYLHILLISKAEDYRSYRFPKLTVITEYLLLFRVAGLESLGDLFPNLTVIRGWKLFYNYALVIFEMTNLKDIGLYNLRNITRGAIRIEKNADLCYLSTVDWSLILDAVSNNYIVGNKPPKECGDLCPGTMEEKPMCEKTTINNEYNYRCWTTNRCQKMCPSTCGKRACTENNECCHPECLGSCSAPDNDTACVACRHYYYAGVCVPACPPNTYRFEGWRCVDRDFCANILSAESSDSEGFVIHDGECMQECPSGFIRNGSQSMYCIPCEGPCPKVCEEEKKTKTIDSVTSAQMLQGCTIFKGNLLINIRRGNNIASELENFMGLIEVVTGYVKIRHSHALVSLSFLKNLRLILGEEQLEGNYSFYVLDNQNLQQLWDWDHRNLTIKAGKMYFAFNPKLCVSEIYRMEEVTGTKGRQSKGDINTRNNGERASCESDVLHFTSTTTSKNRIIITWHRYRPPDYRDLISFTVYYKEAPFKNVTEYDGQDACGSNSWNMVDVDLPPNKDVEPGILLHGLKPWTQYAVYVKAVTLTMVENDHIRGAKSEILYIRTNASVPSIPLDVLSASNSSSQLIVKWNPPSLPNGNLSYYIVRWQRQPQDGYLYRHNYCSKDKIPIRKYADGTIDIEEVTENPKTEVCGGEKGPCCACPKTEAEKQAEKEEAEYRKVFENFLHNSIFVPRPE
Chain of Insulin-like growth factor 1 receptor (Homo sapiens) (P08069 741-1367 limits assumed): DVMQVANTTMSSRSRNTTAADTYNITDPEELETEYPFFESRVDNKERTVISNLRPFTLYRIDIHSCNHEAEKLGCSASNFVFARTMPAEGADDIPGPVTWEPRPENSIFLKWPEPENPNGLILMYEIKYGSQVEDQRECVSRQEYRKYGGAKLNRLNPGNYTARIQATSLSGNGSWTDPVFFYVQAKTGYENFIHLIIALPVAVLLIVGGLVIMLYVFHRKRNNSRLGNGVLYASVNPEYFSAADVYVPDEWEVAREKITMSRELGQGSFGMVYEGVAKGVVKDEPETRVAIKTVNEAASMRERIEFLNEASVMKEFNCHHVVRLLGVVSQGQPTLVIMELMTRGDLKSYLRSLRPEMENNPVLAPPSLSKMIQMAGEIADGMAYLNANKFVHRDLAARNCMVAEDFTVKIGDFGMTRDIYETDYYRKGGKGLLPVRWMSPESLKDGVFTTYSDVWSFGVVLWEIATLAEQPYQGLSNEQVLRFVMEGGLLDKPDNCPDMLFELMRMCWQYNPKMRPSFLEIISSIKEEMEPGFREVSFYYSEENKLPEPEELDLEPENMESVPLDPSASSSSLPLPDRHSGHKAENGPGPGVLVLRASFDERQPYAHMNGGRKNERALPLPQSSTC

SMILES: Cc1ccc(C(=O)Nc2ccc(Cl)cc2)cc1C#Cc1cc(-c2cnn(C)c2)cnc1N
- CC50 at 24 h [1]: 66 µM
- inhibition [2]: Dose-dependent effect
- inhibition at 1 h, 0.1 µM [3]: 100%
- IC50 [4]: > 1 µM
- inhibition [5]: 36.2%
- AUC(0-t) [6]: 729 ng·h/mL
- clearance [7]: 46 mL/min/kg
- inhibition [8]: 7.4%
- inhibition [9]: 0%
- inhibition [10]: 0%
- inhibition [11]: 0%
- inhibition [12]: 14.7%
- Activity [13]: Active
- inhibition [14]: 8%
- IC50 [15]: > 1 µM
- Tmax [16]: 4 h
- inhibition [17]: 92.6%
- inhibition [18]: 89.8%
